Bioassay records from PubChem BioAssay.
Rows were chosen to be rich in hits. Some 2.3% of all compounds tested hit in one or more screens of this group.
TRPC4 potent: allosteric potentiators of mouse TRPC4 channel | AID 2227 | B-score at 10 µM | HEK293 TRPC4beta/mu-opioid, DAMGO EC20, Fluo-4 Ca2+ flux; hits give high values | Q9QUQ5 | 0.42% of 310,000 active;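 active = B-score of calcium response area above 5 SD of library B-scores, with initial fluorescence ratio within 5 SD of library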;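 also: B-score of integrated fluorescence ratio over time as area under calcium response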
Target sequence (Q9QUQ5 whole entry, looked up): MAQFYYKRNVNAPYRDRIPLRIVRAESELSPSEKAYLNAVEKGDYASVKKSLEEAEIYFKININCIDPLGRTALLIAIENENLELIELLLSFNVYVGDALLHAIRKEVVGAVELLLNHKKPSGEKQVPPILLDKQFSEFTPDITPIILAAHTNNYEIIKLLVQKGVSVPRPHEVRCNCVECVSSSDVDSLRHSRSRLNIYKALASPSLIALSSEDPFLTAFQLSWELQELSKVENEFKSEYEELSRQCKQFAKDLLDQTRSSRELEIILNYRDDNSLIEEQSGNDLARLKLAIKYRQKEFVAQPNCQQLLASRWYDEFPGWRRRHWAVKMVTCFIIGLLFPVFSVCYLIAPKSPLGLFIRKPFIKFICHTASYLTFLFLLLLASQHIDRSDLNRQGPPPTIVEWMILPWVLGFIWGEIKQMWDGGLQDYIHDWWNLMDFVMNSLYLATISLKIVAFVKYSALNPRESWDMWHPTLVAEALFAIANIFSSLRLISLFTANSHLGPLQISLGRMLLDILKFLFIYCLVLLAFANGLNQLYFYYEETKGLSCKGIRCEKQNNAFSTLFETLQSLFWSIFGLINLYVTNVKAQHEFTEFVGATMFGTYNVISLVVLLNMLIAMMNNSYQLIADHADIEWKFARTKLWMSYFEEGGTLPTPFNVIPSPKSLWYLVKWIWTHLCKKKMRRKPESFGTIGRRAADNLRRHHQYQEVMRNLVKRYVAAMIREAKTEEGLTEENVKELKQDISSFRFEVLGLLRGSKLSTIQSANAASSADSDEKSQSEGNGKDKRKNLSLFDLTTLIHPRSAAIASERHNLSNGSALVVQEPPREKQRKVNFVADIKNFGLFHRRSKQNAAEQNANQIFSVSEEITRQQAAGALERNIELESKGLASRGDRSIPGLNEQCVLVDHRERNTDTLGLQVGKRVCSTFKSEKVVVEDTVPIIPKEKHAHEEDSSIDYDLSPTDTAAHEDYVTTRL
TRPC4 act: opens the mouse TRPC4 cation channel. 0.49% of 310,000 active. Q9QUQ5. HEK293 TRPC4beta/mu-opioid, Fluo4 calcium fluorescence; hits give high values. B-score at 10 µM;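 active = B-score above 5 SD of library B-scores, and initial fluorescence ratio not above library mean plus 5 SD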;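 also: positive B-score marks a calcium rise read as TRPC4 activation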
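Assay system: HEK293 cells stably co-expressing mouse TRPC4beta and mu-opioid receptor / Timing: Fluo4 dye loading 45 min at room temperature, 110 s recording / Signal: Fluo4 calcium-sensitive dye fluorescence, kinetic, 1 Hz baseline / Read-out: integrated baseline-normalised fluorescence ratio, converted to per-well B score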
TRPC6 activator: activates the mouse TRPC6 cation channel | HEK293-TRPC6 membrane potential dye fluorescence; hits give high values | B-score at 10 µM | 0.13% of 310,000 active | AID 2550;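 active = B-score of the integrated fluorescence ratio above library mean plus 3 SD, and starting fluorescence ratio within library mean plus 5 SD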;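 also: higher score means more depolarization so channel activation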
TRPC6 inh: inhibitors of mouse TRPC6 channel. HEK293-TRPC6, membrane potential dye, ACh-evoked depolarization; hits give low values. B-score at 10 µM. 1.1% of 310,000 active. AID 2553;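 active = B-score under library mean minus 3 SD, initial fluorescence not abnormally high, positive integrated signal ratio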;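 also: B-score derived from integrated fluorescence ratio over the kinetic read; more negative B-score means stronger inhibition of depolarization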
TRPC4 block: blocks the mouse TRPC4 cation channel; HEK293 TRPC4beta/mu-opioid, DAMGO-evoked Fluo4 calcium flux; hits give low values; 0.39% of 300,000 active; Q9QUQ5; B-score at 10 µM;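 active = B-score over 3 SD under the library average, no early fluorescence shift, positive overall ratio signal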
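Material: HEK293 cells with stable TRPC4beta plus mu-opioid receptor expression / Probe or stimulus: DAMGO in two steps, submaximal then maximal / Compound: single concentration per test compound / Technique: kinetic Fluo4 fluorescence imaging of calcium influx / Read-out: per-well B score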
TRPC4 sel inh 2: second check of whether TRPC6 inhibitors also affect mouse TRPC4 | inhibition, % at 10 µM | 42% of 920 active | shares compounds with TRPC6 inh | HEK293 TRPC4/MOR, membrane potential dye fluorescence; channel activated by saturating DAMGO dose;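 active = compounds whose fluorescence signal differed from control wells by over 3 SD, either direction, in both duplicate plates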
TRPC4 spec: selectivity of TRPC6 inhibitors: effect on mouse TRPC4. activity change, negative = inhibition, % at 10 µM. AID 2777. shares compounds with TRPC6 inh. 61% of 920 active. HEK293 TRPC4/mu-opioid, membrane potential fluorescence;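 active = rise or fall in signal beyond 3 SD of buffer-only wells in both replicate plates, either sign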;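 also: integrated kinetic ratio of fluorescence range over baseline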
HEK293 MPD ctr 2-1: second counter-screen for TRPC6 inhibitors: parental HEK293 cells; shares compounds with TRPC6 inh; parental HEK293 membrane potential dye fluorescence; maximal acetylcholine challenge after compound addition; signal change vs control, % at 10 µM; 31% of 920 active; AID 2779;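 active = membrane potential signal moving either way by over 3 SD of the maximum-effect control, in both duplicate plates, meaning non-specific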
HEK293 MPD ctr-1: counter-screen for TRPC6 inhibitors: effect in parental HEK293 cells | shares compounds with TRPC6 inh | parental HEK293 membrane potential dye fluorescence | membrane potential signal change, % at 10 µM | 60% of 920 active | AID 2780;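 active = membrane potential signal shifting up or down by more than 3 SD of buffer-only wells, on both duplicate plates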
HEK293 MPD ctr-2: checks TRPC6 modulator effects in parental HEK293 cells. shares compounds with TRPC6 inh. membrane potential dye fluorescence. membrane potential signal change, % at 10 µM. 51% of 2,400 active. AID 488924;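 active = membrane potential signal moves up or down beyond 5 SD from buffer-only wells, on both duplicate plates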
HEK293 MPD ctr 2-2: second counter-screen for TRPC6 modulators: effect in parental HEK293 cells; shares compounds with TRPC6 inh; membrane potential dye fluorescence; after compound, maximal acetylcholine stimulation; inhibition, % at 10 µM; 14% of 2,400 active;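 active = membrane potential signal drops by more than 5 SD from the mean control signal, in both duplicate plates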;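 also: plate controls were acetylcholine ECmax control wells for no effect and buffer only wells for full effect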
TRPC4/MOR mod: mouse TRPC4 off-target activity of TRPC6 modulators. 69% of 2,400 active. AID 488927. shares compounds with TRPC6 inh. HEK293 TRPC4/mu-opioid, membrane potential fluorescence. percent change from control (negative = decrease, positive = increase), % at 10 µM;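 active = membrane potential signal moved up or down beyond 5 SD of buffer control wells, in both duplicate plates, actives on both sides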;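 also: plate controls were assay buffer wells for no effect and DAMGO maximal-effect wells for full effect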
TRPC4 ctr inh 2: second selectivity test of TRPC6 modulators against mouse TRPC4 | shares compounds with TRPC6 inh | HEK293 TRPC4/mu-opioid, membrane potential dye fluorescence; stimulated with maximal-effect DAMGO | inhibition, % at 10 µM | 55% of 2,400 active;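 active = drop in membrane potential signal beyond 5 SD of the control wells in both duplicate plates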;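 also: TRPC4 counter screen for TRPC6 hits run under conditions tuned for TRPC6 not TRPC4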
TRPC6 inh conf: mouse TRPC6 inhibitor confirmation; shares compounds with TRPC6 inh; HEK293-TRPC6, membrane potential dye, ACh-evoked depolarization; inhibition, % at 10 µM; 43% of 3,300 active;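 active = fluorescence ratio falls more than 5 SD below the full-stimulation control mean, in both duplicate runs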;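 also: integrated fluorescence ratio of peak minus minimum over baseline after agonist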
TRPC6 act confirm: mouse TRPC6 activator confirmation. HEK293-TRPC6 membrane potential dye fluorescence, FDSS. shares compounds with TRPC6 inh. 11% of 2,800 active. activation, % at 10 µM;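 active = ratio signal rise beyond 5 SD above unstimulated control wells' mean, seen in both duplicate runs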;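 also: plate controls were buffer EC0 wells for no effect and acetylcholine ECmax response for full effect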
* hit, by the source's call; i = inactive; x = not tested or not shown; ! = a repeat was not active.

SMILES	TRPC4 potent	TRPC4 act	TRPC6 activator	TRPC6 inh	TRPC4 block	HEK293 MPD ctr-2	HEK293 MPD ctr 2-2	TRPC4/MOR mod	TRPC4 ctr inh 2	TRPC6 inh conf	TRPC6 act confirm	others
CN(C)CCNc1nc(-c2ccccc2)nnc1C(F)(F)F	i	i	i	i	i	x	x	x	x	x	x
CCN(CC)CCCN(C(=O)c1ccc(Br)cc1)c1nc(-c2ccc(OC)cc2)cs1	i	i	i	-6.2*	i	i	i	i	72%*	53%*	i
O=C(CN1C2=NCCN2c2ccccc21)c1ccc2c(c1)OCO2	i	i	i	i	i	x	x	x	x	x	x
O=C(Nc1nnc(C2=COCCO2)o1)c1cccc([N+](=O)[O-])c1	i	i	i	i	i	x	x	x	x	x	x
CCOC(=O)c1nc(NNC(=O)c2ccc([N+](=O)[O-])cc2)sc1C	i	i	i	i	i	x	x	x	x	x	x
O=C(Nc1ccc(Cl)c([N+](=O)[O-])c1)C(Sc1ccccc1)c1ccccc1 (stereo not given)	i	i	i	i	i	x	x	x	x	x	x
CC(NC(=O)c1ccc(F)cc1)c1ccc2c(c1)CCCC2 (stereo not given)	i	i	i	-6.1*	i	i	i	i	i	i	i
NCC12CC3CC(C1)CC(c1ccc(Br)cc1)(C3)C2	i	i	i	-8.6*	i	x	x	x	x	62%*	i	TRPC4 sel inh 2=44%*;TRPC4 spec=-10%*;HEK293 MPD ctr 2-1=i;HEK293 MPD ctr-1=-178%*
O=C(CCOc1ccccc1)NCC(c1ccco1)N1CCCCC1 (stereo not given)	i	i	i	-5.6*	i	i	i	12%*	i	i	x
COc1cccc(CCNS(=O)(=O)CCNC(=O)c2cccc(OC)c2)c1	i	i	i	i	i	x	x	x	x	x	x
O=C(COc1ccccc1)NCC(c1ccco1)N1CCN(c2ccccc2F)CC1 (stereo not given)	i	i	i	-5.9*	i	141%*	i	32%*	46%*	64%*	x
COc1cc(C(=O)Nc2cccc(NC(=O)c3cccs3)c2)cc(OC)c1OC	i	i	i	i	i	x	x	x	x	x	x
CCCCN(C)S(=O)(=O)c1cc2c3c(c1)CCC(=O)N3CCC2	i	i	i	i	i	x	x	x	x	x	x
CCn1c2c(c(=N)c3ccccc31)CCC2	i	i	i	-11*	i	x	x	x	x	72%*	i	TRPC4 sel inh 2=68%*;TRPC4 spec=-34%*;HEK293 MPD ctr 2-1=-12%*;HEK293 MPD ctr-1=-593%*
CN1C2CCC1CC(OC(c1ccccc1)c1ccccc1)C2 (stereo not given)	i	i	i	-7.1*	i	x	x	x	x	69%*	x	TRPC4 sel inh 2=68%*;TRPC4 spec=19%*;HEK293 MPD ctr 2-1=i;HEK293 MPD ctr-1=14%*
Cc1ccc2c(c1)c1c(n2CC(O)CN2CCC(C)CC2)CCCC1 (stereo not given)	i	i	i	-5.8*	i	i	i	12%*	54%*	40%*	i
CCOC(=O)c1c(N)sc(-c2ccccc2)c1C	i	i	i	i	i	x	x	x	x	x	x
CCCCNC(=O)CNC(=S)N(Cc1ccccc1F)C1CCCCC1	i	i	i	i	i	x	x	x	x	x	x
CCN(CC)CCCNc1nc(-n2nc(C)cc2C)nc2sc3c(c12)CC(C)(C)OC3	i	i	i	-10*	i	x	x	x	x	57%*	i	TRPC4 sel inh 2=i;TRPC4 spec=-11%*;HEK293 MPD ctr 2-1=i;HEK293 MPD ctr-1=-204%*
Cn1c(/C=N/Nc2nc3ccccc3[nH]2)nc2ccccc21	i	i	i	-9.7*	i	i	i	-10%*	i	i	i
Cn1ncc(Cl)c1C(=O)N1CCN(c2ccc(F)cc2)CC1	i	i	i	i	i	x	x	x	x	x	x
CC(=O)NCC1CCCN(Cc2cn(-c3ccccc3)nc2-c2ccc3c(c2)OCO3)C1 (stereo not given)	i	i	i	i	i	x	x	x	x	x	x
Cc1cc(N2CCCCC2)nc2ccc(NC(=O)CCC(=O)NCCC(C)C)cc12	i	i	i	-8*	i	x	x	x	x	i	i	TRPC4 sel inh 2=i;TRPC4 spec=-16%*;HEK293 MPD ctr 2-1=224%*;HEK293 MPD ctr-1=-228%*
CCOC(=O)c1cc2c(=O)n3ccccc3nc2n(CCCOC)c1=NC(=O)c1cccnc1	i	i	i	i	i	x	x	x	x	x	x
O=C(O)Cn1c(O)c(C=Nc2ccccc2)sc1=S	i	i	i	-12*!	i	x	x	x	x	i	i	TRPC4 sel inh 2=i;TRPC4 spec=i;HEK293 MPD ctr 2-1=i;HEK293 MPD ctr-1=i
SMILES	TRPC4 potent	TRPC4 act	TRPC6 activator	TRPC6 inh	TRPC4 block	HEK293 MPD ctr-2	HEK293 MPD ctr 2-2	TRPC4/MOR mod	TRPC4 ctr inh 2	TRPC6 inh conf	TRPC6 act confirm	others
CCOc1ccc(-c2nc(C#N)c(NCc3ccco3)o2)cc1	i	i	i	i	i	x	x	x	x	x	x
CN(CCOc1ccccc1)C(=O)c1cc(S(=O)(=O)N2CCCCC2)ccc1Cl	i	i	i	i	i	x	x	x	x	x	x
CCCn1c(C)cc(=O)c2cc(NC(=O)c3cnccn3)ccc21	i	i	i	-12*	i	-300%*	86%*	-60%*	60%*	66%*	i
CCc1c(C)c(C#N)c2nc3ccccc3n2c1Cl	i	i	i	i	i	x	x	x	x	x	x
COc1ccccc1/C=C(/NC(=O)c1ccccc1)C(=O)NCCN1CCOCC1	i	i	i	i	i	x	x	x	x	x	x
C/C(=N\Nc1ccccn1)c1ccc2c(c1)OCO2	i	i	i	i	i	x	x	x	x	x	x
